The values that follow come from PubChem BioAssay.

Experiment [1] in a line: reducers of endogenous Her2 protein level, primary screen, SKBR3 breast tumor cells, AlphaScreen, ATP viability (AID 461;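 active = Her2 level under about 52% in both replicate screens, with viability over 70% of control, limit read from the data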;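 as to Her2 level: lower value means less Her2 protein in the cells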;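 as to viability: percent of carrier control wells set as 100% viability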). The settings on record: 18-24 h, measured here: SKBR3 viability, ATP luminescence, at 10 µM.
Experiment [2] addresses Receptor tyrosine-protein kinase erbB-2 (Homo sapiens) (UniProt P04626). Described as above. The settings on record: 18-24 h, at 10 µM, stronger effect = lower value.
Experiment [3] in a line: SK-BR-3 cell growth inhibitors, pilot screen, 24 h, human (AID 572;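 active = viability at or below 10% of carrier control in both of two separate runs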;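 also: compound exposure lasted between 18 and 24 h rather than exactly 24 h; 100% = carrier-treated control wells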). The settings on record: SK-BR-3 viability, CellTiter-Glo luminescence, at 10 µM, stronger effect = lower value. Background: In ATP-based viability assays light output follows the ATP content of the culture.
Experiment [4] is described as follows: HUVEC growth inhibition – cell-based, human, primary screen (AID 575;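 active = viability at or below 30% in both replicate assays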;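 also: 100% = median of untreated cell wells with 0.1% DMSO on each plate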). The settings on record: HUVEC proliferation, CellTiter-Glo luminescence, 72 h; at 10 µM; stronger effect = lower value. An outline of the steps:
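System: primary human umbilical vein endothelial cells; Quantity: 1250 endothelial cells in each well; Buffer or medium: supplemented EBM, 2% fetal bovine serum; Doses: one dose, 10 µM final, 0.1% DMSO; Incubation: 72 h compound incubation; Technique: ATP-based CellTiter-Glo luminescent read; Evaluation: percent of median DMSO-control luminescence; Controls: vehicle and MePR control wells.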

Experiment [5] is described as follows: growth inhibitors of H69AR lung tumor, primary screen, human, duplicate replicates (AID 580;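 active = viability at or under a set limit in both replicates, limit being median viability minus 3 SD, cut at about 48% in these data, passing the limit was not always enough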;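 also: 100% = mean luminescence of untreated wells and 0% = no signal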). Conditions: H69AR lung tumor cells viability, ATP luminescence, 72 h; at 10 µM; stronger effect = lower value.
Experiment [6] in a line: reversal of MRP1-mediated doxorubicin resistance, pilot screen, H69AR cells, doxorubicin co-treatment (AID 601;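 active = viability loss from added drug above about 55%, and viability with drug at most 40%, in both replicates, limit read from the data, passing the limit was not always enough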). Conditions: CellTiter-Glo, 72 h, at 10 µM; for differential viability (reversal): stronger effect = higher value.
The nature of experiment [7]: 384-well plate pilot, post-Golgi transport modulator project, inhibition of yeast transport mutant growth (AID 636; in the data active = inhibition above about 31%). The settings on record: absorbance 615 nm, about 18 h, stronger effect = higher value.
Experiment [8] is described as follows: growth suppression of yeast trafficking mutant, preliminary HTS, modulators of trafficking downstream of Golgi apparatus project, 1536-format plate, OD 615 nm (AID 637). Conditions: yeast transport mutant growth, absorbance 615 nm, 18 h; stronger effect = higher value.
Setting [9] is: H69AR cells + 2 uM doxorubicin, measured here: viability with 2 uM doxorubicin, stronger effect = lower value.
The mark [10] stands for this setting: H69AR cells, compound alone cytotoxicity.

Active and inactive are the calls of the source. Rule as the data show it, unless noted: active = inhibition above about 30%; inactive = the rest.

Chain of Receptor tyrosine-protein kinase erbB-2 (Homo sapiens) (P04626 whole entry, looked up): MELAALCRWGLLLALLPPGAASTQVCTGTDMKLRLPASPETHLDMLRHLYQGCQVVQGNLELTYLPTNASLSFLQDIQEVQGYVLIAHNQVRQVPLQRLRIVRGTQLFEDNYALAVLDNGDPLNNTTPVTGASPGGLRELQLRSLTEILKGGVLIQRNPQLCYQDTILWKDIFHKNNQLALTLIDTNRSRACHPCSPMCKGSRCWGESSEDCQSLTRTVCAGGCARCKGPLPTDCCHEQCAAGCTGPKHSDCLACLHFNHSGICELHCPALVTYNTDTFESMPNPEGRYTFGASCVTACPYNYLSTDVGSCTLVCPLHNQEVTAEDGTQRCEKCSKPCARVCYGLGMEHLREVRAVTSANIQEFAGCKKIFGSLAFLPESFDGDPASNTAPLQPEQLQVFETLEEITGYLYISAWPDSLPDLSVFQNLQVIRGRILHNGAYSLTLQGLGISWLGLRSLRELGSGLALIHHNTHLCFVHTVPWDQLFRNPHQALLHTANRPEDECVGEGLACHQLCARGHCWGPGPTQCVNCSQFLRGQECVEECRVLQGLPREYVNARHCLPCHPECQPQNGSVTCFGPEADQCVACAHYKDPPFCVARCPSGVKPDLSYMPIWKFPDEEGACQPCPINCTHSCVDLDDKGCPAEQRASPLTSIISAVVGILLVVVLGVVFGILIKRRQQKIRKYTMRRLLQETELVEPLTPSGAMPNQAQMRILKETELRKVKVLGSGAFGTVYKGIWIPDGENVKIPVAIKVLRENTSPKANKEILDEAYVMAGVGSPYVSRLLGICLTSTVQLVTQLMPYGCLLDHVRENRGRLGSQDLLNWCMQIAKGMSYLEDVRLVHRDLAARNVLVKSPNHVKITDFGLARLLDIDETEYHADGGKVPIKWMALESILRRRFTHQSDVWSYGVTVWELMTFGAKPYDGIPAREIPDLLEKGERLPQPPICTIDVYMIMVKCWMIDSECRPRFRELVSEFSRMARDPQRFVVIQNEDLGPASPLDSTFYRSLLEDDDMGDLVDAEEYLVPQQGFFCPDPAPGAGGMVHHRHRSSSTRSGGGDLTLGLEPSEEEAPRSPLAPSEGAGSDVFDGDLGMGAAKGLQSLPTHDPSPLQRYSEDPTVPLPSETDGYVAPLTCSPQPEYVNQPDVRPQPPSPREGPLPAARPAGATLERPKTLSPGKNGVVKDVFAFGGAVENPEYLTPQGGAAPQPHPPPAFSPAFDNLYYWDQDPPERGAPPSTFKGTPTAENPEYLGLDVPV

Take `Cc1onc(-c2c(Cl)cccc2Cl)c1C(=O)N1CCc2ccccc21`: the viability in experiment [1] was 97%; in experiment [3], 97% (inactive); in experiment [4], 68.1% (inactive); in experiment [5], 61.6% (inactive); in experiment [6] (setting [9]) it was 85.9%; in experiment [6] (setting [10]), 61.6%. Further, in experiment [2], the Her2 level is 91.5% (inactive). In addition, in experiment [6] (H69AR cells + 2 uM doxorubicin), the differential viability (reversal) is -24.3% (inactive). For the same molecule, the inhibition in experiment [7] is -0.93% (inactive); in experiment [8], 2.74% (inactive).
Turning to `CCOC(=O)c1cn(CC)c2cc(N3CCOCC3)c(F)cc2c1=O`, the viability in experiment [1] was 104%; in experiment [3], 104% (inactive); in experiment [4] it was 94.6% (inactive); in experiment [5], 90.8% (inactive); in experiment [6] (setting [9]), 101%; in experiment [6] (setting [10]), 90.8%. Moreover, in experiment [2], the Her2 level is 106% (inactive). Also, in experiment [6] (H69AR cells + 2 uM doxorubicin), the differential viability (reversal) is -10.3% (inactive). For the same molecule, the inhibition in experiment [7] is 2.16% (inactive); in experiment [8], -0.63% (inactive).
Consider `O=c1c2c(nc3nc(COc4ccccc4)[nH]n13)CCC2`, for which the viability in experiment [1] was 103%; in experiment [3] it was 103% (inactive); in experiment [4], 99.5% (inactive); in experiment [5], 101% (inactive); in experiment [6] (setting [9]), 90.2%; in experiment [6] (setting [10]), 101%. Also, the Her2 level in experiment [2] is 103% (inactive). For the same molecule, the differential viability (reversal) in experiment [6] (H69AR cells + 2 uM doxorubicin) is 10.9% (inactive). In addition, the results for the inhibition in experiment [7] and in experiment [8] were -4.8% (inactive) and 3.23% (inactive), respectively.
For `CC1(C)C(=O)Nc2ccccc2N1C(=O)COC(=O)Cn1cnc2ccccc2c1=O`, the viability in experiment [1] is 110%; in experiment [3], 110% (inactive); in experiment [4], 110% (inactive); in experiment [5] it was 96.3% (inactive); in experiment [6] (setting [9]), 94.5%; in experiment [6] (setting [10]), 96.3%. In addition, in experiment [2], the Her2 level is 112% (inactive). The differential viability (reversal) in experiment [6] (H69AR cells + 2 uM doxorubicin) was 1.74% (inactive). Also, the inhibition is -3.55% (inactive) in experiment [7] and -5.5% (inactive) in experiment [8].
With `COc1ccc2c(CC(=O)Nc3ccc(OC)c(NS(=O)(=O)c4ccc(F)cc4)c3)coc2c1`, the viability in experiment [1] is 88%; in experiment [3] it was 88% (inactive); in experiment [4] it was 70.2% (inactive); in experiment [5] it was 86.3% (inactive); in experiment [6] (setting [9]), 88.1%; in experiment [6] (setting [10]), 86.3%. For the same molecule, the Her2 level in experiment [2] is 85% (inactive). Moreover, the differential viability (reversal) in experiment [6] (H69AR cells + 2 uM doxorubicin) is -1.86% (inactive). Moreover, the inhibition in experiment [7] is -2.18% (inactive); in experiment [8] it was -0.33% (inactive).
As for `O=C(c1ccco1)N1CCN(S(=O)(=O)c2ccc(Oc3ccccc3)cc2)CC1`, the viability in experiment [1] is 82%; in experiment [3], 82% (inactive); in experiment [4] it was 78.6% (inactive); in experiment [5], 90.6% (inactive); in experiment [6] (setting [9]), 96.8%; in experiment [6] (setting [10]), 90.6%. For the same molecule, the Her2 level in experiment [2] is 102% (inactive). Further, the differential viability (reversal) in experiment [6] (H69AR cells + 2 uM doxorubicin) was -6.27% (inactive). Moreover, the results for the inhibition in experiment [7] and in experiment [8] were -1.35% (inactive) and 5.74% (inactive), respectively.
With `O=C(CSC1=NC(=O)C(Cc2ccccc2)C(=O)N1)NC1CCCCC1` (stereo not given), the viability in experiment [1] is 100%; in experiment [3], 100% (inactive); in experiment [4], 87.8% (inactive); in experiment [5], 91.7% (inactive); in experiment [6] (setting [9]), 83.2%; in experiment [6] (setting [10]), 91.7%. Besides, the Her2 level in experiment [2] is 118% (inactive). Moreover, the differential viability (reversal) in experiment [6] (H69AR cells + 2 uM doxorubicin) was 8.56% (inactive). Further, the inhibition was -0.53% (inactive) in experiment [7] and 23.1% (inactive) in experiment [8].
As for `CN(CC(=O)N1CCN(c2ccc(F)cc2)CC1)S(=O)(=O)c1ccc(F)cc1`, the viability was 97% in experiment [1]; 97% (inactive) in experiment [3]; 88.4% (inactive) in experiment [4]; 86.6% (inactive) in experiment [5]; 94.5% in experiment [6] (setting [9]); 86.6% in experiment [6] (setting [10]). In addition, the Her2 level in experiment [2] is 95.5% (inactive). Besides, the differential viability (reversal) in experiment [6] (H69AR cells + 2 uM doxorubicin) was -7.95% (inactive). Further, the values for the inhibition in experiment [7] and in experiment [8] were -6.18% (inactive) and 5.25% (inactive), respectively.
Take `COCCN1C(=O)C(=O)/C(=C(/O)c2cccc(S(=O)(=O)N(C)C)c2)C12C(=O)N(C)c1ccccc12` (stereo not given): the viability in experiment [1] was 110%; in experiment [3], 110% (inactive); in experiment [4], 110% (inactive); in experiment [5] it was 99.5% (inactive); in experiment [6] (setting [9]), 95.9%; in experiment [6] (setting [10]), 99.5%. The Her2 level in experiment [2] is 91.5% (inactive). In experiment [6] (H69AR cells + 2 uM doxorubicin), the differential viability (reversal) is 3.6% (inactive). For the same molecule, the inhibition was -7.76% (inactive) in experiment [7] and -2.38% (inactive) in experiment [8].
As for `O=C1CCNc2cc3ccccc3cc21`, the viability in experiment [1] is 73.5%; in experiment [3] it was 73.5% (inactive); in experiment [4] it was 61.7% (inactive); in experiment [5], 70.5% (inactive); in experiment [6] (setting [9]), 70%; in experiment [6] (setting [10]), 70.5%. Besides, the Her2 level in experiment [2] was 84% (inactive). Further, the differential viability (reversal) in experiment [6] (H69AR cells + 2 uM doxorubicin) was 0.425% (inactive). The results for the inhibition in experiment [7] and in experiment [8] were -8.9% (inactive) and 1.27% (inactive), respectively.
For `CCNC(=O)N(C)c1nncnc1C(=O)NC`, the viability is 85% in experiment [1]; 85% (inactive) in experiment [3]; 89.8% (inactive) in experiment [4]; 95.8% (inactive) in experiment [5]; 89.6% in experiment [6] (setting [9]); 95.8% in experiment [6] (setting [10]). Also, in experiment [2], the Her2 level is 88% (inactive). Moreover, the differential viability (reversal) in experiment [6] (H69AR cells + 2 uM doxorubicin) is 6.2% (inactive). For the same molecule, the inhibition in experiment [7] is -3.6% (inactive); in experiment [8] it was 5.57% (inactive).
`O=S(=O)(c1cccc(-c2nnco2)c1)N1CCCC1`: the viability in experiment [1] was 100%; in experiment [3], 100% (inactive); in experiment [4], 114% (inactive); in experiment [5], 95.4% (inactive); in experiment [6] (setting [9]), 92.8%; in experiment [6] (setting [10]) it was 95.4%. Further, the Her2 level in experiment [2] is 116% (inactive). Besides, in experiment [6] (H69AR cells + 2 uM doxorubicin), the differential viability (reversal) is 2.63% (inactive). The values for the inhibition in experiment [7] and in experiment [8] were -3.33% (inactive) and -7.42% (inactive), respectively.
Take `CCn1cc(C(=O)Nc2cc3c(cc2NC(C)=O)OCCO3)c(=O)c2ccc(C)nc21`: the viability is 96.5% in experiment [1]; 96.5% (inactive) in experiment [3]; 106% (inactive) in experiment [4]; 91% (inactive) in experiment [5]; 95% in experiment [6] (setting [9]); 91% in experiment [6] (setting [10]). In experiment [2], the Her2 level is 100% (inactive). Also, the differential viability (reversal) in experiment [6] (H69AR cells + 2 uM doxorubicin) is -4.02% (inactive). Also, the inhibition in experiment [7] was -6.13% (inactive); in experiment [8], 0.48% (inactive).
In the case of `CC1Oc2ccccc2N(CC(=O)N(Cc2ccccc2)Cc2ccccn2)C1=O` (stereo not given), the viability in experiment [1] was 108%; in experiment [3] it was 108% (inactive); in experiment [4] it was 110% (inactive); in experiment [5], 88.6% (inactive); in experiment [6] (setting [9]), 90.1%; in experiment [6] (setting [10]), 88.6%. Moreover, the Her2 level in experiment [2] is 100% (inactive). Moreover, in experiment [6] (H69AR cells + 2 uM doxorubicin), the differential viability (reversal) was -1.47% (inactive). Further, the inhibition in experiment [7] is -5.54% (inactive); in experiment [8] it was -10% (inactive).
Regarding `CCn1c(SCC(=O)Nc2nccs2)nnc1-c1ccncc1`, the viability in experiment [1] was 101%; in experiment [3], 101% (inactive); in experiment [4] it was 87% (inactive); in experiment [5], 84.8% (inactive); in experiment [6] (setting [9]), 87.1%; in experiment [6] (setting [10]), 84.8%. For the same molecule, the Her2 level in experiment [2] was 63.5% (inactive). Besides, the differential viability (reversal) in experiment [6] (H69AR cells + 2 uM doxorubicin) is -2.34% (inactive). Moreover, the inhibition in experiment [7] was -2.11% (inactive); in experiment [8], 2.7% (inactive).

By viability is commonly meant a read-out of living cells in per cent, often relative to untreated cells. As usually defined, the inhibition is the change of the read-out against control, counted positive when it falls.
